Laboratory results from ChEMBL document CHEMBL4043176, “Synthesis of 3-[4-(dimethylamino)phenyl]alkyl-2-oxindole derivatives and their effects on neuronal cell death” (Bioorg Med Chem Lett, 2017).
The source made the active and inactive calls. The rule behind the calls is not given here.

Experiments:
HT-22 [1] = assay: Cytotoxicity against mouse HT22 cells up to 100 uM after 24 hrs by LDH-release assay; type: cell-based; conditions: ht-22, 24 h
Outline: (§1)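 HT22 cells exposed to compound alone, without glutamate (cytotoxicity tested up to 100 µM). Cell injury is read as lactate dehydrogenase released into the culture medium, measured with a cytotoxicity detection kit. LDH from control cultures is set at 100%.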

HT-22 [2] = assay: Neuroprotective activity against glutamate-induced neuronal cell death in mouse HT22 cells at 25 to 50 uM after 24 hrs by LDH-release assay relative to control; type: functional
Outline: (§2)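 HT22 cells exposed to 10 mM glutamate together with compound at 25 or 50 µM for 24 h. Cell death read as LDH released into the culture medium (cytotoxicity detection kit). Control is LDH release from cells incubated without glutamate, set at 100%.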

HT-22 [3] = assay: Neuroprotective activity against glutamate-induced neuronal cell death in mouse HT22 cells after 24 hrs by LDH-release assay; type: functional, cell-based; conditions: HT-22, 24 h
Outline: (§3)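 HT22 cells co-incubated 24 h with 10 mM glutamate plus compound at 0, 1.0, 2.5, 5.0, 10 or 25 µM. Cell death is read as LDH released into the medium. Control-culture LDH is set at 100%. IC50 values were estimated from this low-dose series; for some compounds, approximate IC50s were corrected by subtracting suppression of basal, glutamate-independent death.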

HT-22 [4] = assay: Neuroprotective activity against glutamate-induced neuronal cell death in mouse HT22 cells at 1 to 25 uM after 24 hrs by LDH-release assay relative to control; type: functional, cell-based; outline: as §3
HT-22 [5] = assay: Neuroprotective activity against glutamate-induced neuronal cell death in mouse HT22 cells at 2.5 to 10 uM after 24 hrs by LDH-release assay relative to control; type: functional, cell-based; outline: as §3
HT-22 [6] = assay: Neuroprotective activity against glutamate-induced neuronal cell death in mouse HT22 cells at 2.5 to 5 uM after 24 hrs by LDH-release assay relative to control; type: functional, cell-based; outline: as §3
HT-22 [7] = assay: Cytotoxicity against mouse HT22 cells after 24 hrs in absence of glutamate by LDH-release assay relative to control; type: ADME, cell-based; conditions: ht-22, 24 h; outline: as §1
HT-22 [8] = assay: Neuroprotective activity against glutamate-induced neuronal cell death in mouse HT22 cells at 25 uM after 24 hrs by LDH-release assay relative to control; type: functional; outline: as §2
HT-22 [9] = assay: Neuroprotective activity against glutamate-induced neuronal cell death in mouse HT22 cells at 50 uM after 24 hrs by LDH-release assay relative to control; type: functional, cell-based
Outline: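 HT22 cells treated 24 h with 10 mM glutamate and compound at 0, 25 or 50 µM. Cell death is read as lactate dehydrogenase released into the culture medium, measured with a cytotoxicity detection kit. LDH of control cultures is set at 100%.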

HT-22 [10] = assay: Neuroprotective activity against glutamate-induced neuronal cell death in mouse HT22 cells at 1 to 10 uM after 24 hrs by LDH-release assay relative to control; type: functional, cell-based; outline: as §3

With CN(C)CCCCCCCC1(C)C(=O)Nc2ccccc21 (centres undefined) the Activity (HT-22 [1]) was “Non-Toxic” and the Activity (HT-22 [2]) was “inactive”.
CN(C)c1ccc(CCCC2C(=O)Nc3ccc(C(F)(F)F)cc32)cc1 (centres undefined) was tested, and the Activity (HT-22 [1]) was “Non-Toxic”.
In the case of COc1ccc2c(c1)C1(CCN(c3ccccc3)CC1)C(=O)N2, the Activity (HT-22 [1]) is reported as “Non-Toxic” and the Activity (HT-22 [2]) is reported as “inactive”.
For COc1ccc2c(c1)C(C)(CCCc1ccc(N(C)C)cc1)C(=O)N2CC(=O)N(C)C (centres undefined), the Activity (HT-22 [1]) was “Non-Toxic”.
In the case of COCCOc1ccc2c(c1)C(C)(CCCc1ccc(N(C)C)cc1)C(=O)N2 (centres undefined), the Activity (HT-22 [1]) is reported as “Non-Toxic”.
In the case of COc1ccc(N2C(=O)C(C)(CCCc3ccc(N(C)C)cc3)c3ccccc32)cc1 (centres undefined), the Activity (HT-22 [1]) is reported as “Non-Toxic”.
In the case of CN(C)c1ccc(CC2C(=O)Nc3ccccc32)cc1 (racemic), the IC50 (HT-22 [3]) is reported as 7.1 µM, the Activity (HT-22 [1]) is reported as “Non-Toxic” and the Activity (HT-22 [2]) is reported as “Active”. The Activity (HT-22 [4]) was “Active”.
CN(C)c1ccc(CCCC2C(=O)Nc3ccccc32)cc1 (racemic) was tested, and the Activity (HT-22 [5]) was “Active”, the IC50 (HT-22 [3]) was 5.5 µM and the Activity (HT-22 [1]) was “Non-Toxic”. For the same compound, the Activity (HT-22 [2]) was “Active”.
With CN(Cc1ccccc1)c1ccc(CCCC2(C)C(=O)Nc3ccccc32)cc1 (racemic) the Activity (HT-22 [1]) was “Non-Toxic” and the Activity (HT-22 [2]) was “Active”.
With CN(C)c1ccc(CCCCC2C(=O)Nc3ccccc32)cc1 (racemic) the Activity (HT-22 [1]) was “Non-Toxic” and the Activity (HT-22 [2]) was “Active”.
For COc1ccc2c(c1)C(C)(CCCc1ccc(N(C)C)cc1)C(=O)N2 (racemic) [listing 1 of 2 here], the Activity (HT-22 [1]) was “Non-Toxic”.
In the case of COc1ccc2c(c1)C(C)(CCOc1ccc(N(C)C)cc1)C(=O)N2 (racemic), the Activity (HT-22 [1]) is reported as “Non-Toxic” and the Activity (HT-22 [2]) is reported as “Active”.
COc1ccc2c(c1)C(C)(CCCc1ccc(N(C)C)cc1)C(=O)N2CC(=O)O (racemic) was tested, and the Activity (HT-22 [1]) was “Non-Toxic” and the Activity (HT-22 [2]) was “inactive”.
In the case of CN(C)c1ccc(CCCC2(C)C(=O)Nc3ccc(O)cc32)cc1 (racemic), the Activity (HT-22 [6]) is reported as “Active”, the IC50 (HT-22 [3]) is reported as 1.9 µM and the Activity (HT-22 [1]) is reported as “Non-Toxic”. For the same compound, the Activity (HT-22 [2]) was greater than 100% and the Activity (HT-22 [7]) was “Non-Toxic”.
CN(CCCCCC1C(=O)Nc2ccccc21)c1ccccc1 (racemic) was tested, and the Activity (HT-22 [1]) was “Non-Toxic” and the Activity (HT-22 [2]) was “Active”.
In the case of CCN(CC)c1ccc(CCCC2C(=O)Nc3ccccc32)cc1 (racemic), the Activity (HT-22 [1]) is reported as “Non-Toxic”, the Activity (HT-22 [2]) is reported as greater than 100% and the Activity (HT-22 [7]) is reported as “Non-Toxic”.
CN(C)c1ccc(CCCC2(C)C(=O)Nc3ccccc32)cc1 (racemic) was tested, and the Activity (HT-22 [1]) was “Non-Toxic”, the Activity (HT-22 [2]) was greater than 100% and the Activity (HT-22 [7]) was “Non-Toxic”.
CN(C)c1ccc(CCC2C(=O)Nc3ccccc32)cc1 (racemic) was tested, and the Activity (HT-22 [8]) was “inactive”, the Activity (HT-22 [1]) was “Non-Toxic” and the Activity (HT-22 [9]) was “Active”.
For CN(C)c1ccc(C(C)(C)CC2C(=O)Nc3ccccc32)cc1 (racemic), the Activity (HT-22 [1]) was “Non-Toxic”.
In the case of CN(C)c1ccc(CCCC2C(=O)N(C)c3ccccc32)cc1 (racemic), the Activity (HT-22 [1]) is reported as “Non-Toxic”, the Activity (HT-22 [2]) is reported as greater than 100% and the Activity (HT-22 [7]) is reported as “Non-Toxic”.
For CN(C)c1ccc(C(=O)NCCC2C(=O)Nc3ccccc32)cc1 (racemic), the Activity (HT-22 [1]) was “Non-Toxic” and the Activity (HT-22 [2]) was “inactive”.
For CN(C)c1cccc(CCCC2C(=O)Nc3ccccc32)c1 (racemic), the Activity (HT-22 [1]) was “Non-Toxic”, the Activity (HT-22 [2]) was greater than 100% and the Activity (HT-22 [7]) was “Non-Toxic”.
For CN(C)c1ccc(CCCC2(C)C(=O)Nc3ccc(F)cc32)cc1 (racemic), the Activity (HT-22 [10]) was “Active”, the IC50 (HT-22 [3]) was 1.2 µM and the Activity (HT-22 [1]) was “Non-Toxic”. For the same compound, the Activity (HT-22 [2]) was greater than 100% and the Activity (HT-22 [7]) was “Non-Toxic”.
COc1ccc2c(c1)C(C)(CCCc1ccc(N(C)C)cc1)C(=O)N2 (racemic) [listing 2 of 2 here] was tested, and the Activity (HT-22 [2]) was “Active”.
For COc1ccc2c(c1)C(C)(CCCc1ccc(N(C)C)cc1)C(=O)N2 (stereo in doubt; 8a), the Activity (HT-22 [2]) was “Active”.
With COc1ccc2c(c1)C(C)(CCCc1ccc(N(C)C)cc1)C(=O)N2 (stereo in doubt; 8b) the Activity (HT-22 [2]) was “Active”.
In the case of O=C1O[C@H]([C@@H](O)CO)C(O)=C1O [ASCORBIC ACID], the Activity (HT-22 [8]) is reported as 50%.
